In the library only some 2.1% were active in any assay of this set; here they are far more common.
SR-BI HDL uptake = inhibitors of SR-BI mediated HDL lipid uptake, primary screen, ldlA[mSR-BI] cells, fluorescence, single point; Scavenger receptor class B member 1 (Mus musculus), Q61009; ldlA[mSR-BI] CHO cells, DiI-HDL uptake fluorescence, 3 h; inhibition, % at 12.5 µM; 320,000 tested, 0.96% active; AID 488896, 2010;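 active = mean replicate inhibition of at least 70% and a set share of replicates each scoring 70 or more; inconclusive = meets just one of the two criteria; inactive = fails both criteria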
Target sequence (Q61009 whole entry, looked up): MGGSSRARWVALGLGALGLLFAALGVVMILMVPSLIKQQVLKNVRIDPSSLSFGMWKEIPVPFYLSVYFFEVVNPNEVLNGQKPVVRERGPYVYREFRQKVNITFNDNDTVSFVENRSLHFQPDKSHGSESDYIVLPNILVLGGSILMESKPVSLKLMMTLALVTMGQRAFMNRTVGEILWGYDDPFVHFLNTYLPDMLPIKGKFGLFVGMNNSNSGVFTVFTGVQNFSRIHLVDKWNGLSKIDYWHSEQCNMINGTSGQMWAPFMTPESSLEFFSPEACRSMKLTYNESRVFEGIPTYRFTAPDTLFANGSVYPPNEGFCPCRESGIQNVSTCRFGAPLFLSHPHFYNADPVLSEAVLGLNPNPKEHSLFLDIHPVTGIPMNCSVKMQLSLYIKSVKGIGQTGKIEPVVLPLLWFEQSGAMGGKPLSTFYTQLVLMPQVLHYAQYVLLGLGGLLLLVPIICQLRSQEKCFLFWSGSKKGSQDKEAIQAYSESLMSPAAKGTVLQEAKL
miR-122 sensor = miR-122 Renilla sensor signal increase in Huh7, primary screen, miR-122 inhibitor project, cell-based, single point, plate reader | Huh7 miR-122 Renilla luciferase sensor, 48 h; neutral wells = 0, positive control = 100 | activation (reporter increase), % at 12.5 µM | AID 602342, 2012 | 340,000 tested, 0.3% active;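 active = mean replicate activation score at least 90 and every replicate individually at or above 90; inconclusive = only one of the two criteria met; inactive = neither criterion met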;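 note: higher luciferase means less miR-122 activity so hits act as miR-122 inhibitors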
SR-BI DiI-HDL act = activators of SR-BI mediated DiI-HDL uptake, primary screen, ldlA[mSR-BI] CHO cells, DiI fluorescence | 3 h; 100 = double the neutral-control signal | activation, % at 12.5 µM | 320,000 tested, 0.096% active;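 active = mean replicate activation of at least 60% and every replicate at or above 60%; inconclusive = mean or all-replicate condition met, but not both; inactive = mean below 60% and not all replicates reaching 60%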
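Test system: SR-BI-overexpressing, LDLR-lacking CHO cells; Medium: Ham's F12 with 0.5% BSA, HEPES 25 mM, pH 7.4; Schedule: 3 h, 37 °C; Technique: bottom-read fluorescence, 550/595 nm.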
CAL PDZ FP-1 = untagged CAL PDZ binding inhibitors, primary screen, biochemical, fluorescence polarization, HTS | Golgi-associated PDZ and coiled-coil motif-containing protein (Homo sapiens), Q9HD26 | AID 602252, 2012 | 300,000 tested, 0.92% active | purified CAL PDZ, TMR-peptide fluorescence polarization, 1 h | inhibition, % at 24.9 µM;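 active = mean inhibition of at least 30% with at least half of replicates also reaching 30%; inconclusive = no clear call, values can overlap the other calls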
CAL PDZ FP-2 = CAL PDZ peptide-binding inhibitors, primary screen, biochemical, fluorescence polarization, Cer-tagged CAL PDZ, HTS. AID 504414, 2011. 330,000 tested, 0.02% active. Golgi-associated PDZ and coiled-coil motif-containing protein (Homo sapiens), Q9HD26. inhibition, % at 20 µM. purified CAL PDZ, TMR-peptide fluorescence polarization, 1 h;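 active = highest replicate inhibition of at least 40%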
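Material: tagged CAL PDZ domain; buffer or medium: 25 mM sodium phosphate pH 7.4, 150 mM NaCl, TCEP, IgG, Thesit; compound dosing: single point, 20 µM; schedule: 1 h incubation at room temperature before polarization reading; measured by: FP readout, S and P plane fluorescence; read-out basis: percent inhibition from loss of millipolarization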
ARNT TACC3 PPI = disruptors of ARNT/TACC3 protein interaction, primary screen, biochemical, AlphaScreen, single concentration | AlphaScreen His-ARNT PAS-B/GST-TACC3 binding, luminescence; TACC3 fragment carries E629A point mutation | 390,000 tested, 0.66% active | Transforming acidic coiled-coil-containing protein 3 (Homo sapiens), Q9Y6A5 | inhibition, % at 9.99 µM;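 active = mean inhibition of replicates at least 50% and at least half of replicates each reaching 50%; inconclusive = half or more replicates reach 50% but mean below 50%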
A number is an active result; 0 = inactive; ? = inconclusive; - = no result shown; ! = not active in a repeat.

SMILES	SR-BI HDL uptake	miR-122 sensor	SR-BI DiI-HDL act	CAL PDZ FP-1	CAL PDZ FP-2	ARNT TACC3 PPI
C[C@@H]1CN([C@@H](C)CO)S(=O)(=O)c2ccc(C#CC3CC3)cc2O[C@@H]1CN(C)Cc1cncnc1	-	0	-	-	-	-
CCCCc1cc(=O)oc2c3c(cc(OCC(=O)N4CCC[C@H]4C(=O)O)c12)OC(C)(C)CC3	0	0	0	0	0	-
CCCN1[C@@H]2c3ccc(-c4ccncc4)c(=O)n3C[C@H]1[C@H](CO)[C@H]2C(=O)N1CCCCC1	-	0	-	-	-	0
COc1cc(/C=N/NC(N)=S)ccc1OCC(=O)Nc1ccc(C)c(C)c1	73	0	0	0	0	0
O=C(C[C@@H]1CC[C@@H]2[C@H](COC[C@@H](O)CN2Cc2ccc(Oc3ccccc3)cc2)O1)N1CCCCC1	-	0	-	-	-	0
O=C(Nc1ccc2c(c1)OCO2)N[C@@H]1CC[C@@H](CCNC(=O)C2CCOCC2)O[C@H]1CO	-	-	-	-	-	0
C[C@@H]1CN([C@@H](C)CO)C(=O)c2cc(C3=CCCCC3)cnc2O[C@@H]1CN(C)Cc1ccncc1	-	0	-	-	-	0
O=C(C[C@H]1C[C@@H]2c3cc(NC(=O)C4CCC4)ccc3O[C@@H]2[C@@H](CO)O1)NC1CCCCC1	-	0	-	-	-	0
Cc1ccc(C(C)C)c(OC/C(O)=C(\C#N)c2nc3ccccc3[nH]2)c1	0	-	0	63	0	0
CC1(C)C(=O)OC(c2c(F)c(F)c(F)c(F)c2F)C2(CCCCC2)C1=O (stereo not drawn)	77	0	0	-	0	0
O=C(COc1ccccc1)Nc1nnc(-c2ccccc2)o1	0	0	0	-	0	93
COCC(=O)Nc1ccc2c(c1)[C@H]1C[C@H](CC(=O)NCc3ccncc3)O[C@H](CO)[C@H]1O2	-	0	-	-	-	0
COCCNC(=O)C(=O)NCCN1CCNCC1	0	-	0	88	0	0
CCOc1cc(S(=O)(=O)N(CC)CC)ccc1Cl	0	-	0	0	0	0
CC(C)C(=O)NC(NC(=S)Nc1cccc2cccnc12)C(Cl)(Cl)Cl (stereo not drawn)	73.7	0	0	0	0	0
CN(CC(=O)Nc1cc(Cl)ccc1C#N)C1CCS(=O)(=O)C1 (stereo not drawn)	0	-	0	85	0	0
CC1=C(C(N)=O)C(c2ccc(Cl)cc2Cl)n2ncnc2N1 (stereo not drawn)	0	0	0	38	0	0
CCCc1c(C(=O)N/N=C/c2ccccc2C(F)(F)F)nnn1-c1nonc1N	76	0	0	0	0	0
Cc1ccnc(NC(=O)CCCOc2cc(=O)n(C)c3ccccc23)c1	0	183!	0	0	0	0
NC(=S)NNC(=O)c1ccccc1Cl	0	-	0	34	0	0
CN(C(=O)c1cccc(NC(=O)Cc2ccc(NC(=O)C3CCCN(C(=O)C4CCCC4)C3)cc2)c1)C1CC1 (stereo not drawn)	76	0	0	0	0	0
CCOC(=O)NC(=O)COC(=O)CCCSc1nc2ccccc2s1	0	-	0	0	71	0
CC(=O)Nc1ccc(S(=O)(=O)NCC(=O)OCC(=O)N2CCc3ccccc32)cc1	0	0	0	0	0	0
COc1ccccc1OCC(=O)Nc1ccc(Cl)cc1	0	0	0	0	0	0
C[C@H](CO)N1C[C@H](C)[C@H](CN(C)C(=O)Cc2ccccc2)OCCCC[C@H](C)Oc2ccc(NC(=O)C3CCCCC3)cc2C1=O	-	0	-	-	-	0
SMILES	SR-BI HDL uptake	miR-122 sensor	SR-BI DiI-HDL act	CAL PDZ FP-1	CAL PDZ FP-2	ARNT TACC3 PPI
O=C(NNC(=O)c1ccc(-c2ccccc2)cc1)c1ccccc1	0	-	0	0	0	0
Cc1cc(-c2ccc(C(C)C)c(S(=O)(=O)NCc3ccco3)c2)on1	0	168	0	0	0	0
COc1ccc(C(=O)C2CCCN(C(=O)c3ccoc3C)C2)cc1F (stereo not drawn)	-	0	-	119.4	-	0
Cc1cccc(C(=O)NNC(=O)c2ccc(NC(=O)C(C)(C)C)cc2)c1	0	0	0	-	0	0
O=C(CSc1nnc(CNC(=O)c2ccco2)o1)Nc1ccc(F)cc1	0	0	0	57	0	0
Cn1nc(C(=O)Nc2nnc(C3CC3)s2)c2ccccc2c1=O	0	-	0	0	0	0
CCOc1cc(N(CC)CC)ccc1/C=C(/C#N)c1nc2ccccc2[nH]1	109	0	0	43	0	0
O=C(C[C@@H]1CC[C@@H]2[C@H](COC[C@@H](O)CN2C(=O)c2cnccn2)O1)NCc1ccccc1	-	0	-	-	-	0
Cc1ccc(S(=O)(=O)N[C@@H]2C=C[C@H](CC(=O)N3CCc4ccccc4C3)O[C@@H]2CO)cc1	-	-	-	-	-	0
O=C(O)c1ncn(Cc2ccc(Br)cc2)c1C(=O)O	0	0	0	-	0	46
COc1ccc(C=Nc2cccnc2N)cc1	0	0	0	0	-	28
CCn1c(SCc2ccc(F)cc2)nnc1C1CCN(S(=O)(=O)c2ccc(OC)cc2)CC1	0	0	0	49	0	0
O=[N+]([O-])c1ccc(Cl)c2cccnc12	0	-	0	0	0	0
CCN(CC)S(=O)(=O)c1cccc(NC(=O)c2ccc(C#N)cc2)c1	77	0	0	0	0	0
CCN(C(=O)COC(=O)c1ccc([N+](=O)[O-])o1)C1CCCCC1	0	0	0	125	0	0
COc1ccc([C@H]2/C=C\CN(C(=O)c3ccc(C)cc3)[C@@H](C)C(=O)N2Cc2ccc(F)cc2)cc1	0	0	0	0	0	0
COCC(=O)Nc1ccc2c(c1)[C@@H]1C[C@@H](CC(=O)O)O[C@@H](CO)[C@@H]1O2	-	0	-	-	-	0
O=C(N[C@@H]1CC[C@@H](CCn2cc(-c3ccccc3)nn2)O[C@H]1CO)c1cnccn1	-	-	-	-	-	0
CCOC(=O)C1=C(CC)Nc2ccccc2N/C1=N\S(=O)(=O)c1ccccc1F	0	0	0	0	0	0
C[C@@H]1CCCCO[C@H](CN(C)C(=O)c2ccccc2)[C@@H](C)CN([C@H](C)CO)C(=O)c2cc(NC(=O)CCCN(C)C)ccc2O1	-	0	-	-	-	0
CCc1cc(C(=O)Nc2nc(-c3ccccn3)cs2)sc1C	0	-	0	0	0	65
CSc1ccc(/C=N/Nc2nc(C)cc(=O)[nH]2)cc1	0	0	0	0	0	0

Assay outcomes as filed in PubChem.
